Substitutions are numbered along the chain they refer to. Activity calls are given as the source filed them. The rule behind the calls is not given here.
Experiments:
Rattus norvegicus [1] = assay: Cardiotoxicity in Sprague-Dawley rat electrophysiology model assessed as QRS complex abnormalities at 10 mg/kg, iv by ECG analysis; format: toxicity, organism-based; set-up: dose 10 mg/kg, route intravenous; conditions: in vivo
How it was run: (§1)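 Male Sprague-Dawley rats anesthetized with inactin 100 mg/kg ip; surface lead II ECG recorded continuously. Compounds given as iv bolus via right jugular vein catheter after stabilization; QRS complex abnormality scored as no, moderate or severe change; n = 2 at 10 mg/kg.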

Heart [2] = assay: Cardiotoxicity in anesthetized New Zealand White rabbit heart assessed as prolongation of heart rate at 30 uM after 20 mins relative to baseline; format: toxicity, tissue-based, Oryctolagus cuniculus
How it was run: (§2)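 Isolated Langendorff-perfused hearts from female NZW rabbits anesthetized with thiopental 30 mg/kg iv; heart excised into chilled Krebs-Henseleit solution. After parameters stabilized, compound perfused at 10, 30 and 100 µM for 20 min; ECG changes expressed as % change from baseline.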

Heart [3] = assay: Cardiotoxicity in anesthetized New Zealand White rabbit heart assessed as prolongation of […] at 10 uM after 20 mins relative to baseline; format: toxicity, tissue-based, Oryctolagus cuniculus; how it was run: as §2
Renin [4] = molecular target: T1, Renin (Homo sapiens, UniProt P00797); assay: Inhibition of human recombinant renin using Arg-Glu(EDANS)-Ile-His-Pro-Phe-His-Leu-Val-Ile-His-Thr-Lys (DABCYL)-Arg as substrate incubated for 10 mins prior to substrate addition measured after 90 mins by fluorescence assay
T1 sequence (P00797 whole entry): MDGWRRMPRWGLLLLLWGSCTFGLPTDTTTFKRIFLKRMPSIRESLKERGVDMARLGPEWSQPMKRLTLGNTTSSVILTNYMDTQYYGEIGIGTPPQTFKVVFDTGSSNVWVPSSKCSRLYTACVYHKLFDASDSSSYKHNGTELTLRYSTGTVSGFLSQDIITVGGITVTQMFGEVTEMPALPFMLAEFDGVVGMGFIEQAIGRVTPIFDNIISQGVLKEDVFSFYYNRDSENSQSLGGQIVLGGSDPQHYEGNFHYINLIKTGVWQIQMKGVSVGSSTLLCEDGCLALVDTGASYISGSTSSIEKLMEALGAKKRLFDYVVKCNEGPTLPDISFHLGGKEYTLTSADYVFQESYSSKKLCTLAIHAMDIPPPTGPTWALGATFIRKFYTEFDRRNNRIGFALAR
How it was run: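 Trypsin-activated recombinant human renin in 50 mM Tris-HCl pH 7.9, 100 mM NaCl, preincubated with compound 10 min at room temperature; FRET substrate Arg-Glu(EDANS)…Lys(DABCYL)-Arg added, 90 min at 37 °C.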

Heart [5] = assay: Cardiotoxicity in anesthetized New Zealand White rabbit heart assessed as prolongation of QTc interval at 30 uM after 20 mins relative to baseline; format: toxicity, tissue-based, Oryctolagus cuniculus; how it was run: as §2
Heart [6] = assay: Cardiotoxicity in anesthetized New Zealand White rabbit heart assessed as prolongation of […] at 30 uM after 20 mins relative to baseline; format: toxicity, tissue-based, Oryctolagus cuniculus; how it was run: as §2
Heart [7] = assay: Cardiotoxicity in anesthetized New Zealand White rabbit heart assessed as prolongation of QTc interval at 10 uM after 20 mins relative to baseline; format: toxicity, tissue-based, Oryctolagus cuniculus; how it was run: as §2
[8] = molecular target: T2, Renin (Macaca fascicularis) (UniProt Q6DLS0); assay: Ratio of compound IC50 to aliskiren IC50 for renin in cynomolgus monkey plasma
T2 sequence (whole entry): T1 sequence (P00797 whole entry) with T68A, I214L, S235A

Renin [9] = molecular target: T3, Renin (Macaca fascicularis, UniProt Q6DLS0); assay: Inhibition of renin in cynomolgus monkey plasma after 1 hr by RIA
T3 sequence (Q6DLS0 whole entry): T1 sequence (P00797 whole entry) with T68A, I214L, S235A
How it was run: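 Pooled mixed-gender EDTA cynomolgus monkey plasma with pH adjusting solution and Inhibitor A, compound in 1% DMSO final, incubated 1 h at 37 °C. Angiotensin I by competitive RIA; uninhibited and 4 °C controls define % inhibition; IC50 from four-parameter fit; ratio is compound IC50 over aliskiren IC50 in same plasma batch; ≥2 replicates.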

Heart [10] = assay: Cardiotoxicity in anesthetized New Zealand White rabbit heart assessed as prolongation of heart rate at 10 uM after 20 mins relative to baseline; format: toxicity, tissue-based, Oryctolagus cuniculus; how it was run: as §2
Heart [11] = assay: Cardiotoxicity in anesthetized New Zealand White rabbit heart assessed as prolongation of QRS width at 30 uM after 20 mins relative to baseline; format: toxicity, tissue-based, Oryctolagus cuniculus; how it was run: as §2
Heart [12] = assay: Cardiotoxicity in anesthetized New Zealand White rabbit heart assessed as prolongation of QRS width at 10 uM after 20 mins relative to baseline; format: toxicity, tissue-based, Oryctolagus cuniculus; how it was run: as §2
Heart [13] = assay: Cardiotoxicity in anesthetized New Zealand White rabbit heart assessed as ventricular tachycardia and ventricular fibrillation at 30 uM after 20 mins; format: toxicity, tissue-based, Oryctolagus cuniculus; how it was run: as §2
[14] = AUC (0 to 24 hrs) in cynomolgus monkey at 3 mg/kg, po by HPLC-MS/MS analysis; format: ADME, organism-based, Macaca fascicularis; set-up: time < 24 hr, dose 3 mg/kg, route oral; conditions: plasma
How it was run: (§3)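 Blood sampled over 24 h, at least 7 time points; plasma levels by HPLC-MS/MS; parameters from non-compartmental analysis of concentration-time curves.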

[15] = Cmax in cynomolgus monkey at 3 mg/kg, po by HPLC-MS/MS analysis; format: ADME, organism-based, Macaca fascicularis; set-up: dose 3 mg/kg, route oral; conditions: in vivo; how it was run: as §3
Rattus norvegicus [16] = assay: Cardiotoxicity in Sprague-Dawley rat electrophysiology model assessed as QRS complex abnormalities at 10 mg/kg, iv; format: toxicity, organism-based; set-up: dose 10 mg/kg, route intravenous; conditions: in vivo; how it was run: as §1
[17] = Half life in cynomolgus monkey at 3 mg/kg, po by HPLC-MS/MS analysis; format: ADME, organism-based, Macaca fascicularis; set-up: dose 3 mg/kg, route oral; conditions: in vivo; how it was run: as §3
Cynomolgus monkey [18] = assay: Inhibition of renin in furosemide pretreated cynomolgus monkey plasma at 3 mg/kg, po; format: functional, organism-based; set-up: dose 3 mg/kg; conditions: Macaca fascicularis
How it was run: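 Cynomolgus monkeys pretreated with furosemide given single oral dose 1, 3 or 10 mg/kg or vehicle 1% methylcellulose. Venous blood into EDTA-2Na tubes at 1, 2, 4, 8, 24 h, chilled, centrifuged cold, plasma frozen; plasma renin activity by radioimmunoassay.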

[19] = Oral bioavailability in cynomolgus monkey at 3 mg/kg by HPLC-MS/MS analysis; format: ADME, organism-based, Macaca fascicularis; conditions: in vivo; how it was run: as §3
Rattus norvegicus [20] = organism: Rattus norvegicus; assay: Displacement of [3H]batrachotoxin from sodium channel (site 2) in Wistar rat brain at 10 uM relative to control; format: tissue-based
How it was run: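 Rat brain membranes in modified Tris–HCl buffer, pH 7.4, incubated 1 h at 37 °C with 5 nM [3H]batrachotoxin plus test compound. Nonspecific binding defined with excess veratridine. Binding affinity is expressed as percent inhibition relative to vehicle control.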

Cynomolgus monkey [21] = assay: Inhibition of renin in furosemide pretreated cynomolgus monkey assessed as reduction in mean arterial blood pressure at 3 mg/kg, po; format: functional, organism-based; set-up: dose 3 mg/kg; conditions: Macaca fascicularis
How it was run: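 Conscious freely moving telemetered cynomolgus monkeys (n = 6), furosemide 5 mg/kg/day im for 3 days before dosing; fasted from morning, fed ≥8 h post-dose. Oral 1, 3, 10 mg/kg or 1% methylcellulose, crossover design; arterial pressure recorded from −3 to 24 h; hourly mean MAP; mean ± SEM.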

Cynomolgus monkey [22] = assay: Cardiotoxicity in telemetered cynomolgus monkey assessed as ventricular fibrillation at 50 mg/kg, po; format: toxicity, organism-based, Macaca fascicularis, Cardiac ventricle; set-up: dose 50 mg/kg, route oral; conditions: in vivo
[23] = Clearance in cynomolgus monkey at 1 mg/kg, iv by HPLC-MS/MS analysis; format: ADME, organism-based, Macaca fascicularis; set-up: dose 1 mg/kg, route intravenous; conditions: in vivo
Rattus norvegicus [24] = assay: Cardiotoxicity in iv bolus dosed Sprague-Dawley rat electrophysiology model assessed as QRS complex abnormalities; format: toxicity, organism-based; conditions: in vivo; how it was run: as §1
Cynomolgus monkey [25] = assay: Cardiotoxicity in telemetered cynomolgus monkey assessed as ventricular tachycardia at 50 mg/kg, po; format: toxicity, organism-based, Macaca fascicularis, Cardiac ventricle; set-up: dose 50 mg/kg, route oral; conditions: in vivo
[26] = Volume of distribution at steady state in cynomolgus monkey at 1 mg/kg, iv by HPLC-MS/MS analysis; format: ADME, organism-based, Macaca fascicularis; set-up: dose 1 mg/kg, route intravenous; conditions: in vivo, read-out: Vdss
Rattus norvegicus [27] = assay: Toxicity in Sprague-Dawley rat electrophysiology model assessed as mortality at 3 to 10 mg/kg, iv; format: organism-based; set-up: dose 3-10 mg/kg, route intravenous; conditions: in vivo

Structure (SMILES) | Activity (Rattus norvegicus [1]) | IC50 (Renin [4]) [nM] | Ratio IC50 [8] | IC50 (Renin [9]) [nM] | further results
CC[C@H](C[C@H](O)[C@@H](N)CN1CC(=O)N(c2ccccc2Cl)CC1(C)C)C(=O)NCC(C)(C)CO.O=C(O)/C=C/C(=O)O | Non-toxic | 1.6 | 0.8 | 5.2 | Activity (Heart [2]): -4.3%; Activity (Heart [3]): -7.8%; Activity (Heart [5]): -5.4%; Activity (Heart [6]): 3.4%; Activity (Heart [7]): -2.1%; Activity (Heart [10]): -3.5%; Activity (Heart [11]): 1.7%; Activity (Heart [12]): 3.8%
CC(C)[C@H](C[C@H](O)[C@@H](N)CN1CC(=O)N(c2ccccc2Cl)CC1(C)C)C(=O)Nc1ccc(F)cn1.O=C(O)/C=C/C(=O)O | Toxic | 0.9 | 0.5 | 3.4 | Activity (Heart [13]): Toxic; Activity (Heart [3]): 64.1%; Activity (Heart [7]): 13.5%; Activity (Heart [10]): -3.7%; Activity (Heart [12]): 74.7%
CC[C@H](C[C@H](O)[C@@H](N)CN1CC(=O)N(c2ccccc2Cl)CC1(C)C)C(=O)NC1C2CC3CC1CC(C(N)=O)(C3)C2.O=C(O)/C=C/C(=O)O (stereo partly drawn) | – | 1.3 | 0.5 | 1.2 | AUC(0-t) at 24 h [14]: 90 ng·h/mL; Cmax [15]: 19 ng/mL
CN1CC(=O)N(c2ccccc2Cl)CC1(C)C | – | – | – | – | Activity (Rattus norvegicus [16]): Non-toxic
CCN(CC)CC(=O)Nc1c(C)cccc1C [LIDOCAINE] | – | – | – | – | Activity (Rattus norvegicus [16]): Toxic
CC[C@H](C[C@H](O)[C@@H](N)CN1CC(=O)N(c2cc(F)ccc2C)CC1(C)C)C(=O)N[C@H]1C2CC3CC1C[C@](O)(C3)C2.O=C(O)/C=C/C(=O)O | Non-toxic | 1.6 | 0.9 | 4.6 | –
CC(C)NC(=O)[C@@H](C[C@H](O)[C@@H](N)CN1CC(=O)N(c2ccccc2Cl)CC1(C)C)C(C)C.O=C(O)/C=C/C(=O)O | Toxic | 2.9 | 2.7 | 33 | –
CC[C@H](C[C@H](O)[C@@H](N)CN1CC(=O)N(c2ccccc2Cl)CC1(C)C)C(=O)NCC(CC)(CC)CO.O=C(O)/C=C/C(=O)O | Toxic | 1 | 0.8 | 3 | –
CC[C@H](C[C@H](O)[C@@H](N)CN1CC(=O)N(c2ccccc2Cl)CC1(C)C)C(=O)N[C@H]1C2CC3CC1C[C@@](O)(C3)C2.O=C(O)/C=C/C(=O)O | Toxic | 1.1 | 0.7 | 1.8 | –
CC(C)[C@H](C[C@H](O)[C@@H](N)CN1CC(=O)N(c2ccccc2Cl)CC1(C)C)C(=O)N[C@H]1CC[C@H](O)CC1.O=C(O)/C=C/C(=O)O | Non-toxic | 1.4 | 0.8 | 4.3 | AUC(0-t) at 24 h [14]: 75 ng·h/mL; Cmax [15]: 19 ng/mL
CC(C)[C@H](C[C@H](O)[C@@H](N)CN1CC(=O)N(c2ccccc2Cl)CC1(C)C)C(=O)Nc1ncc(F)cc1F.O=C(O)/C=C/C(=O)O | Toxic | 1.7 | 0.7 | 3.3 | –
CC(C)[C@H](C[C@H](O)[C@@H](N)CN1CC(=O)N(c2ccccc2Cl)CC1(C)C)C(=O)Nc1ccccn1.O=C(O)/C=C/C(=O)O | Toxic | 1.8 | 0.7 | 3.4 | –
CC(C)[C@H](C[C@H](O)[C@@H](N)CN1CC(=O)N(c2ccccc2Cl)CC1(C)C)C(=O)NCC(C)(C)C.O=C(O)/C=C/C(=O)O | Toxic | 1 | 0.5 | 3 | AUC(0-t) at 24 h [14]: 460 ng·h/mL; half-life [17]: 15.3 h; inhibition (Cynomolgus monkey [18]): Active; Activity (Heart [13]): Toxic; bioavailability [19]: 26.4%; Activity (Heart [3]): 68.9%; Activity (Rattus norvegicus [20]): 87%; inhibition (Cynomolgus monkey [21]): Active; Activity (Cynomolgus monkey [22]): Toxic; Cmax [15]: 111 ng/mL; clearance [23]: 28.4 mL/min/kg; Activity (Rattus norvegicus [24]): Dose-dependent effect; Activity (Heart [7]): -1.5%; Activity (Heart [10]): -4.6%; Activity (Cynomolgus monkey [25]): Toxic; Vd [26]: 23.5 L/kg; Activity (Rattus norvegicus [27]): Toxic; Activity (Heart [12]): 15.6%
CC(C)[C@H](C[C@H](O)[C@@H](N)CN1CC(=O)N(c2ccccc2Cl)CC1(C)C)C(=O)NCC(C)(C)CO.O=C(O)/C=C/C(=O)O | Toxic | 1.7 | 0.8 | 9.6 | –
CC[C@H](C[C@H](O)[C@@H](N)CN1CC(=O)N(c2ccccc2Cl)CC1(C)C)C(=O)Nc1ncccc1C.O=C(O)/C=C/C(=O)O | Toxic | 3.8 | 2.9 | 15 | –

Reference: ChEMBL document CHEMBL2384910, “Lead optimization of 5-amino-6-(2,2-dimethyl-5-oxo-4-phenylpiperazin-1-yl)-4-hydroxyhexanamides to reduce a cardiac safety issue: discovery of DS-8108b, an orally active renin inhibitor” (Bioorg Med Chem, 2013)
